From PubChem BioAssay AID504775 (Broad Institute, 2011) come the findings set out here.

Screen size: about 320,000 compounds; about 310 (0.097%) were called active. The sample holds actives, similar compounds and a random draw of the others, so the mix is not that of the screen. Unmarked numbers belong to inactive results.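 The calls were made as follows: active = mean replicate activation of at least 60% and every replicate at or above 60%; inconclusive = mean or all-replicate condition met, but not both; inactive = mean below 60% and not all replicates reaching 60%.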

The assay can be described thus: activators of SR-BI mediated DiI-HDL uptake, primary screen, ldlA[mSR-BI] CHO cells, DiI fluorescence (AID 504775).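 Also: 0% = median plate neutral-control signal and 100% = twice that signal.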 The following applies: 3 h, at 12.5 µM, active compounds read high, 100 = double the neutral-control signal. A digest of the protocol:
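Material: SR-BI-overexpressing, LDLR-lacking CHO cells; schedule: compound exposure 3 h, 37 °C; reagent: DiI-labelled HDL at 10 µg/mL final; technique: bottom-read fluorescence, 550/595 nm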
With `COC(=O)c1ccc(CNC(=O)Cn2cc(C)c(=O)[nH]c2=O)cc1`, the activation is -1.85%.
Turning to `CN1C(c2ccc(F)cc2)=CS/C1=C(/C#N)c1nnc2n1-c1ccccc1SC2`, the activation is -32.2%.
In the case of `COc1ccc(-c2sc3ccccc3c2-c2ccc(OCCN3CCOCC3)cc2)cc1` it was -39.3%; in that of `COc1cc(/C=C/CNC[C@H]2O[C@@H](n3cnc(C(N)=O)n3)[C@H](O)[C@@H]2O)ccc1O`, 8.13%.
In the case of `O=C1NC(c2ccccc2)Cc2ccncc21` (configuration not stated) it was 37.2%; in that of `CCCCNCCS(=O)(=O)NCc1ccccc1`, 2.76%.
Turning to `COc1ccc(C(CNC(=O)c2cc(S(=O)(=O)Nc3cccc(C)c3)ccc2C)N2CCCC2)cc1` (configuration not stated), the activation was 21%.
Consider `COc1cccc(CNC(=O)CN(C)S(=O)(=O)c2ccc3c(c2)c(=O)n(C)c(=O)n3C)c1`, for which the activation was -3.22%.
In the case of `CN1CCOC1c1ccc(C2OCCN2C)cc1` (configuration not stated) it was 6.99%; in that of `O=[N+]([O-])c1ccc(N2CCOCC2)cc1`, -9.57%; in that of `COc1ccc(CCC(=O)Nc2ccc(Cl)c(S(=O)(=O)N3CCOCC3)c2)cc1OC`, -60.3%.
In the case of `C1=C(N2CCOCC2)/C(=C/c2nc3ccccc3[nH]2)CC1` it was 6.52%; in that of `NS(=O)(=O)c1ccc(CNC(=S)NC(=O)c2ccco2)cc1`, 304% (active); in that of `O=C(NCc1ccccc1)c1cccc(NC(=O)C2CCCCC2)c1`, -0.488%.
Then `COc1ccc(S(=O)(=O)N2C[C@H]3CON(C)[C@H]3C[C@H]2c2cccc(Br)c2)cc1`, with 7.88%; and `CCOc1cc(C2C(C(=O)c3ccco3)=C(O)C(=O)N2Cc2ccccc2)ccc1O` (configuration not stated), with 21.9%; and `Cc1nn(-c2ncccn2)c2c1C(=O)CC(C)(C)C2Br` (configuration not stated), with -6.98%.
For the compound `CN(CCc1ccccc1)C(=O)c1cccc(NC(=O)Cc2cccc(NC(=O)C3CCCN(C(=O)C4CCC4)C3)c2)c1` (configuration not stated), the activation was -26.9%.
Then `CCOC(=O)[C@H]1[C@H]2COc3ccc(Cl)cc3[C@@H]2N2C(=O)c3cc(C)ccc3NC(=O)[C@@]12C`, with 5.05%.
In the case of `Cc1cc([N+](=O)[O-])c(=O)[nH]c1C` it was 9.21%; in that of `COc1ccc(C2C(C(C)=O)=C(O)C(=O)N2Cc2cccnc2)cc1` (configuration not stated), 30%.
Take `C=CCN1C=C(C(=O)c2ccccc2)C(=O)CC1`: the activation is 19.3%.
Then `FC(F)(F)c1ccc(-c2cccc3c2C2CC3CCN2Cc2ccccc2)cc1` (configuration not stated), with 20.1%; and `CN(C(=O)c1cccc(NC(=O)Cc2ccc(NC(=O)C3CCCN(C(=O)C4CCCC4)C3)cc2)c1)C1CCC1` (configuration not stated), with -86.9%; and `O=C(NCCc1ccccc1)c1cccc(NC(=O)c2ccccc2)c1`, with -9.83%.
Then `Cc1ccc(Cn2c(C)c3cnn(CC(=O)NCCN4CCOCC4)c(=O)c3c2C)cc1`, with -22.1%; and `Cc1ccc(OCCNC(=O)c2cccc(S(=O)(=O)N3CCN(Cc4ccccc4)CC3)c2)cc1`, with -20.6%.
